Results as given in PMC3677025 (Pharmacological research : the official journal of the …, 2012).
Several values for one entry are separate records, joined by “and”; a condition that tells them apart may be missing. Equal values may be shown once.

Legend:
EphA4 = EphA4 (Mus musculus, UniProt Q03137); assay: EphA4 AP binding to immobilized KYL peptide
How it was run: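 Biotinylated KYL peptide (biotin on the lysine of a C-terminal GSGSK linker) was captured on streptavidin-coated wells, with coating in borate buffer pH 8.7. Test compound (10 μM in 1% DMSO for screening; varied concentrations for confirmation) was added with ~0.35 nM mouse EphA4 ectodomain–AP from NIH3T3 supernatant in TBST. Bound AP was read at 405 nm with 1 mg/ml p-nitrophenylphosphate in SEAP buffer pH 9.8, minus AP-only background. Percent inhibition was taken relative to no-compound wells.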

EphA3 = assay: ELISA, ephrin-A5 AP binding to immobilized EphA3 Fc; settings: read-out: IC50, inhibition of ephrin binding to EphA3
How it was run: (§1)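 Eph receptor Fc fusions were immobilized at 1 μg/ml in TBST on protein A-coated wells. Diluted ephrin AP fusion supernatant from transiently transfected HEK293 cells was added for 2 h with or without test compound; for IC50 it was at approximately 0.01 nM. Bound AP was read with p-nitrophenylphosphate, minus Fc-only background. IC50 came from a variable-slope log(inhibitor)–response fit, bottom constrained to 0.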

EphB6 = assay: ELISA, ephrin-B2 AP binding to immobilized EphB6 Fc; settings: read-out: IC50, inhibition of ephrin binding to EphB6
How it was run: as §1

EphB1 = assay: ELISA, ephrin-B2 AP binding to immobilized EphB1 Fc; settings: concentrations up to 200 μM
How it was run: as §1

EphB2 [1] = assay: ELISA, ephrin-B2 AP binding to immobilized EphB2 Fc; settings: concentrations up to 200 μM
How it was run: as §1

EphA2 [2] = target: T1, EphA2 (Homo sapiens, UniProt P29317); assay: Ephrin-A1 Fc-induced EphA2 tyrosine phosphorylation in PC3 cells; format: cell-based; settings: read-out: IC50, EphA2 tyrosine phosphorylation, 0.25 μg/mL ephrin-A1 Fc, ELISA
T1 sequence (P29317 24-976): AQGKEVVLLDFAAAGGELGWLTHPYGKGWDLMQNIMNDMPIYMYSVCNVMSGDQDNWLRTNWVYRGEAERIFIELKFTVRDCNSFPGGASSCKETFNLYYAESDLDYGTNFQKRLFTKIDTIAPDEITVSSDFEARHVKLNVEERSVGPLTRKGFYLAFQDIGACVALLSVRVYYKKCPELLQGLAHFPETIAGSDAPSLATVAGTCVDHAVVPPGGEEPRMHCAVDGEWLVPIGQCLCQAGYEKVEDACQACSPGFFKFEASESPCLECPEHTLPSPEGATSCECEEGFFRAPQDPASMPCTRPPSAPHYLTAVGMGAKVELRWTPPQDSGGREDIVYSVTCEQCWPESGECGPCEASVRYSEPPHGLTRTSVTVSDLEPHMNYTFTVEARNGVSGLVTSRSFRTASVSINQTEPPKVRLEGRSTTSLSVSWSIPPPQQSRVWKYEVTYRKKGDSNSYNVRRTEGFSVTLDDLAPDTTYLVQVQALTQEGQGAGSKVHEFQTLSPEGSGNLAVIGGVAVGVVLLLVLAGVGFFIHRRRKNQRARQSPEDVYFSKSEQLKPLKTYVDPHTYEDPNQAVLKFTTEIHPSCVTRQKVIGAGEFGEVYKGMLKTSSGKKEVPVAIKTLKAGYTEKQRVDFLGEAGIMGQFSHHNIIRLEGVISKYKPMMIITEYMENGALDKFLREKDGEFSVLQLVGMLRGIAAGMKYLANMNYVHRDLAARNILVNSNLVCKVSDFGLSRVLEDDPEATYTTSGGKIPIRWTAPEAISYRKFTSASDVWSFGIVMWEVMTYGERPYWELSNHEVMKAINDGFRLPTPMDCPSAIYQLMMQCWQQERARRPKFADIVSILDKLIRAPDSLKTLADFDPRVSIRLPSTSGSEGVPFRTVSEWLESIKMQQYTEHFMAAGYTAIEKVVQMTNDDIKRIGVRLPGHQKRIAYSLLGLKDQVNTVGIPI
How it was run: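 PC3 cells were serum-starved 1 h, given test compound (final DMSO ≤0.4%) for 15 min, then ephrin-A1 Fc for 20 min with compound still present. Lysis was in modified RIPA with NaF and pervanadate. Lysates were split for phospho and total EphA2 ELISA: anti-EphA2 extracellular capture, anti-phosphotyrosine or anti-cytoplasmic EphA2 detection, ABTS read at A405. IC50 was fitted to values normalized to ephrin-only cells.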

EphB2 [3] = assay: Ephrin-B2 Fc-induced EphB2 tyrosine phosphorylation in COS cells; format: cell-based; settings: relative to concentrations inhibiting other Eph receptors
How it was run: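 Cells were serum-starved 1–2 h and pretreated 15 min with test compound (DMSO ≤0.4% final). They were then stimulated 20 min with compound present: COS cells with 0.8 μg/mL ephrin-B2 Fc, and B16 melanoma cells with 1.5 μg/mL anti-Fc-preclustered ephrin-B2 Fc, or Fc control. Lysates were made in modified RIPA. EphB2 (COS; 7 μg antibody) or EphB4 (B16; 20 μg antibody) was immunoprecipitated, probed for phosphotyrosine, then reprobed for the receptor.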

EphA2 [4] = target: T1, EphA2; assay: Ephrin-A1 Fc-induced EphA2 phosphorylation in HUVECs; format: cell-based; settings: at 50 μM
How it was run: (§2)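 HUVECs were serum-starved 1–2 h and preincubated 15 min with 50 μM test compound (DMSO ≤0.4% final). They were then stimulated 20 min with 0.25 μg/mL ephrin-A1 Fc plus 1.5 μg/mL ephrin-B2 Fc (preclustered with 3-fold anti-Fc), or Fc, with compound present. Lysates were made in modified RIPA with NaF and pervanadate. EphA2 (1 μg antibody) and EphB4 (20 μg antibody) immunoprecipitates were immunoblotted for phosphotyrosine; lysates were probed for receptors and β-actin.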

EphB4 = target: T2, EphB4 (Homo sapiens, UniProt P54760); assay: Ephrin-B2 Fc-induced EphB4 phosphorylation in HUVECs; format: cell-based; settings: at 50 μM
T2 sequence (P54760 16-987): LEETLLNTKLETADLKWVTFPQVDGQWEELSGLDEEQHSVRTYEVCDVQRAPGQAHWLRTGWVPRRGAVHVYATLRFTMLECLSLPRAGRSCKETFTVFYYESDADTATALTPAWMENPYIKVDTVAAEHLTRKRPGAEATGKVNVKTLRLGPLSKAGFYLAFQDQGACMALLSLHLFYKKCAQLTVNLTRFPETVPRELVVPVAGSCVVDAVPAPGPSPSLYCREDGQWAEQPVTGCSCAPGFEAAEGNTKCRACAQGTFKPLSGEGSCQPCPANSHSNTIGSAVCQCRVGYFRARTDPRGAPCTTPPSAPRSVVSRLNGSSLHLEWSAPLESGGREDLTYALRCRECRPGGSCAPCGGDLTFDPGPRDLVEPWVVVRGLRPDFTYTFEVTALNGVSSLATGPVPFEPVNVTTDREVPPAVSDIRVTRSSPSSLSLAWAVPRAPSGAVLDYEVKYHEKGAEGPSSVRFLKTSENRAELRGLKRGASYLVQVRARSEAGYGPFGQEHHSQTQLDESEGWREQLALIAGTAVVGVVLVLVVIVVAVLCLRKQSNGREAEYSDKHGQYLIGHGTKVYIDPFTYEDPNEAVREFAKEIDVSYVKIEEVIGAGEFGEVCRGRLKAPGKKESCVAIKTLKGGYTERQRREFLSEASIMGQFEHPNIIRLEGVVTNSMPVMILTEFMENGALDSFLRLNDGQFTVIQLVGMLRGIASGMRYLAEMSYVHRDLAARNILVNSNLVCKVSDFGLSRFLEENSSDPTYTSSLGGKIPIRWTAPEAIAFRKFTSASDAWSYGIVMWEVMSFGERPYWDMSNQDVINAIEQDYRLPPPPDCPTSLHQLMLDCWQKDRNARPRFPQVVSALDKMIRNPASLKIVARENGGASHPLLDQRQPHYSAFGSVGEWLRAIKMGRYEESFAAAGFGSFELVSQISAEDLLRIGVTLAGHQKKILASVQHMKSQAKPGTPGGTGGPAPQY
How it was run: as §2

Chain of EphA4 (Q03137 20-547 limits assumed): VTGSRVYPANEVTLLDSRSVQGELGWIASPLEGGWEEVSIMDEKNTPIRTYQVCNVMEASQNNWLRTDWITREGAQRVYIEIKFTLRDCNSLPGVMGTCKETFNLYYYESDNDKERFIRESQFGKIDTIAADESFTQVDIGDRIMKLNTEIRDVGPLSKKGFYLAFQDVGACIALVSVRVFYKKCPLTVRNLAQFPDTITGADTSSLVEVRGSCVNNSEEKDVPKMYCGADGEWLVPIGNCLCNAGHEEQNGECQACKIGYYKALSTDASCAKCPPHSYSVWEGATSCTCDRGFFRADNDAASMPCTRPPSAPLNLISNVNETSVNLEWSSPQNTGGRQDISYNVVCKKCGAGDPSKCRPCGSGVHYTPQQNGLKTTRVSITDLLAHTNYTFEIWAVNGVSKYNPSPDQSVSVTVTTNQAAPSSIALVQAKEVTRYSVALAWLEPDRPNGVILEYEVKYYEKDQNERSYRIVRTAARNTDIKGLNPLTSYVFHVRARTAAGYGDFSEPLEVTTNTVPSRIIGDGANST

O=C(Oc1cc(O)cc2c1C[C@@H](OC(=O)c1cc(O)c(O)c(O)c1)[C@@H](c1cc(O)c(O)c(O)c1)O2)c1cc(O)c(O)c(O)c1 [epigallocatechin-3,5-digallate]
IC50 (EphA4; read-out: IC50 ± SE EphA4 KYL): 1.5 ± 0.13 µM
(% Inhib.) EphA4 KYL (EphA4; screen, compounds at 10 μM): 58%
IC50 (EphA3): < 10 µM
IC50 (EphB6): < 10 µM
inhibition of EphB1-ephrin interaction (EphB1): no inhibition
inhibition of EphB2-ephrin interaction (EphB2 [1]): does not target
inhibition of EphB2-ephrin interaction (EphB2 [1]; listed as Epigallocatechin-3,5-digallate): no inhibition
IC50 (EphA2 [2]): 90 µM and ~90 µM
inhibition of EphB2 phosphorylation (EphB2 [3]): at higher concentrations
EphA2 phosphorylation in HUVECs (EphA2 [4]): strongly inhibits
EphB4 phosphorylation in HUVECs (EphB4): strongly inhibits
